PABP1 MLLE inh: inhibitors of microRNA-mediated deadenylation, human PABP1 MLLE binding. 360,000 compounds, 0.36% hits. AID 588489. GST-MLLE / FITC-PAM2 fluorescence polarization. P11940. inhibition, % at 20 µM; in the data active = inhibition above about 35%, passing the limit was not always enough;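 note: plate controls were DMSO wells with GST-MLLE for no effect and wells lacking GST-MLLE protein for full effect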
Target sequence (P11940 whole entry, looked up): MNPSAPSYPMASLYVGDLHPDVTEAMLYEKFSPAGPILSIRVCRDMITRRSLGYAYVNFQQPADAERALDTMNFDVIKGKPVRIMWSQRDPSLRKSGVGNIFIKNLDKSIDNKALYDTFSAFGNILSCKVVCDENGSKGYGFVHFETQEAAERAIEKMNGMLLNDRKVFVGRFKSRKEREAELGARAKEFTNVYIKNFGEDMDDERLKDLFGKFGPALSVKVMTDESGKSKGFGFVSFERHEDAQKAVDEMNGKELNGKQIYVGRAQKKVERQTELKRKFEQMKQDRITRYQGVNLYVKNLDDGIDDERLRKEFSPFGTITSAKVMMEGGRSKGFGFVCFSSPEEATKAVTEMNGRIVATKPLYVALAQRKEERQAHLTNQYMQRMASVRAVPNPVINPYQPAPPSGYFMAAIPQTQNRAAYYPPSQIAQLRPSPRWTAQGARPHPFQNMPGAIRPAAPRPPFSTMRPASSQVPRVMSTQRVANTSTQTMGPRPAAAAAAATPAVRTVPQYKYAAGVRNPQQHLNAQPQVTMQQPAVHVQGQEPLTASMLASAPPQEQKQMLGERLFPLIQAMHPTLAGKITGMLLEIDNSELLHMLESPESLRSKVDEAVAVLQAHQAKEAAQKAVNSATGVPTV
SKN-1 inh: inhibitors of C. elegans SKN-1; C. elegans VP596 Pgst-4::GFP/RFP ratio, acrylamide-induced, 24 h; inhibition, % at 21.8 µM; 360,000 compounds, 0.49% hits; AID 624304;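 active = interference check ratio from 0.5 to 1.5 plus GFP to RFP signal ratio inhibition reaching or exceeding a fixed threshold, cut at about 30% in these data, passing the limit was not always enough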
MT1-MMP act inh: MT1-MMP (human) activation inhibition | P50281 | HT1080 RFP-PRO-GFP cells, GFP/RFP ratio fluorescence, overnight; percent of plate control window, DMSO zero | GFP/RFP ratio change, % at 20 µM | 360,000 compounds, 0.061% hits | AID 651647;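 active = GFP/RFP ratio change of at least 30% with cell ATP level not reduced by more than half and red fluorescence within 50% of control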
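Material – HT1080 RFP-PRO-GFP cells · Control set – DMSO wells and RFP-L50D-GFP cells · Incubation – overnight cell settling, then overnight compound exposure, 37 °C, 5% CO2 · Compound dosing – single-point 20 µM compound, 1% DMSO · Read-out – GFP/RFP fluorescence ratio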
eIF4H inh: inhibitors of RNA binding by human eIF4H; Q15056; eIF4H fluorescence polarization binding assay; inhibition, % at 35 µM; 290,000 compounds, 0.94% hits; AID 2012;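 note: calls also rest on retests at 20 µM and on dose response follow-up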
PABP polyA inh: blocks human PABP binding to poly(A) RNA; P11940; fluorescence polarization; inhibition, % at 35 µM; 290,000 compounds, 1% hits; AID 2014;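 note: calls also rest on retests at 20 µM and on dose response follow-up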
The depositor's hits bear a star. Hits are enriched below; roughly 1.7% of the tested compounds scored in any of these assays. Unless noted, the rule behind the calls is not given here.

Screening COc1cc(C(=S)N2CCCCC2)ccc1O returned PABP1 MLLE inh 38*, SKN-1 inh 14, MT1-MMP act inh -2, eIF4H inh -6 and PABP polyA inh 4.
CCCCC(O)(CCCC)C(=O)N/N=C(\C)c1ccc(Cl)cc1 was read as PABP1 MLLE inh -4, SKN-1 inh -4, MT1-MMP act inh 3, eIF4H inh 84* and PABP polyA inh 52*.
For COc1cccc(C(=O)C2CCCN(Cc3cccn3-c3cccnc3)C2)c1 (stereo not given) the results were PABP1 MLLE inh -9, SKN-1 inh -1, MT1-MMP act inh 0, eIF4H inh 81 and PABP polyA inh 1.0*.
For Cc1nc2ccn(Cc3ccccc3)c(=O)c2cc1C(=O)N1CCN(c2ccccc2)CC1 the results were PABP1 MLLE inh -10, SKN-1 inh -7, MT1-MMP act inh 1, eIF4H inh 9 and PABP polyA inh 2.
Screening CC(Sc1ccccc1)C(=O)NCCc1ccccc1 (stereo not given) returned PABP1 MLLE inh -7, SKN-1 inh -4, MT1-MMP act inh 0, eIF4H inh -2 and PABP polyA inh 2.
CCOC(=O)N1CCC(NC(=O)C2CCCN(S(=O)(=O)c3ccc4c(c3)oc(=O)n4C)C2)CC1 (stereo not given) was read as PABP1 MLLE inh 4, SKN-1 inh 6, MT1-MMP act inh 1, eIF4H inh -3 and PABP polyA inh 5.
Screening CN1CCN(C(=O)c2ccc(-c3cccs3)s2)CC1 returned PABP1 MLLE inh -2, SKN-1 inh -8, MT1-MMP act inh 1, eIF4H inh 36 and PABP polyA inh 22.
CC(C)(C)c1cc(C(=O)NNc2cc(C(F)(F)F)ccc2Cl)n(Cc2ccccc2)n1 was read as PABP1 MLLE inh -25, SKN-1 inh -6, MT1-MMP act inh -10, eIF4H inh 52* and PABP polyA inh 31.
Screening Nc1ccc(N=Nc2ccccc2)cc1[N+](=O)[O-] returned PABP1 MLLE inh 14, SKN-1 inh 57* and MT1-MMP act inh 6.
Screening Cc1cccc(NCCNc2cccc(C)c2)c1 returned PABP1 MLLE inh 6, SKN-1 inh 5, MT1-MMP act inh -11, eIF4H inh -7 and PABP polyA inh -4.
For O=c1/c(=C/c2ccco2)sc2n1CN(c1ccccc1)CN=2 the results were PABP1 MLLE inh -10, SKN-1 inh 7, MT1-MMP act inh 1, eIF4H inh -8 and PABP polyA inh -2.
`O=C(CSc1n[nH]c(-c2ccccc2)n1)NC(=O)NCc1ccco1` gave PABP1 MLLE inh -18, SKN-1 inh 8, MT1-MMP act inh 0, eIF4H inh 47* and PABP polyA inh 60.
Screening CCCCN(C)CCC(=O)Nc1ccc(F)c(F)c1 returned PABP1 MLLE inh 8, SKN-1 inh 0, MT1-MMP act inh 3, eIF4H inh -12 and PABP polyA inh -4.
`O=C(NCC1CCCO1)c1ccc(COc2ccccc2)cc1` (stereo not given) gave PABP1 MLLE inh -15, SKN-1 inh -1, MT1-MMP act inh -5, eIF4H inh 3 and PABP polyA inh 13.
For O=C(Nc1ccc(N2CCCC2)cc1)c1cc([N+](=O)[O-])ccc1N1CCOCC1 the results were PABP1 MLLE inh 10, SKN-1 inh 9, MT1-MMP act inh -3, eIF4H inh 1 and PABP polyA inh -8.
Screening CCN(CC(=O)Nc1ccccc1C(F)(F)F)C(=O)c1ccccc1Cc1ccccc1 returned PABP1 MLLE inh 4, SKN-1 inh 19 and MT1-MMP act inh 6.
Screening COc1c(S(=O)(=O)N2CCN(C)CC2)ccc(Cl)c1Cl returned PABP1 MLLE inh -1, SKN-1 inh -5, MT1-MMP act inh 1, eIF4H inh 6 and PABP polyA inh -1.
Screening O=C(N/N=C/c1ccc([N+](=O)[O-])o1)c1sc2ccccc2c1Cl returned PABP1 MLLE inh -26, SKN-1 inh -8, MT1-MMP act inh -10, eIF4H inh 72* and PABP polyA inh 38.
`O=C(N/N=C/C=C/c1ccco1)c1cccnc1` gave PABP1 MLLE inh 27, SKN-1 inh 9, MT1-MMP act inh -7, eIF4H inh 64* and PABP polyA inh 56*.
`CNC(=S)Nc1sc2c(c1C(=O)OC)CCC2` gave PABP1 MLLE inh 18, SKN-1 inh -7, MT1-MMP act inh 0, eIF4H inh inconclusive and PABP polyA inh active.
COc1ccc2c(c1)Cc1sc(NC(=O)c3ccco3)nc1-2 was read as PABP1 MLLE inh 26, SKN-1 inh 22, MT1-MMP act inh 1, eIF4H inh 14 and PABP polyA inh 3.
For Cc1cc2c(n1-c1ccc(C(=O)O)cc1)CCCCC2 the results were eIF4H inh 91* and PABP polyA inh 82*.
O=C(CNC(=O)c1cccc(OC(F)F)c1)OCc1cc(=O)n2cc(Br)ccc2n1 was read as PABP1 MLLE inh -32, SKN-1 inh -7, MT1-MMP act inh -1, eIF4H inh 70 and PABP polyA inh active.
For Clc1cc(Cl)c2nc(N3CCCC3)sc2c1 the results were PABP1 MLLE inh 10, SKN-1 inh 37* and MT1-MMP act inh -2.
Screening C/C(=N\Nc1ccc(C(=O)O)cc1)c1ccc2c(c1)Nc1ccccc1S2 returned PABP1 MLLE inh 7, SKN-1 inh 7, MT1-MMP act inh 1, eIF4H inh 84* and PABP polyA inh 63*.
`COCCNC(=O)C(=O)NNC(=O)c1ccccc1OC` gave PABP1 MLLE inh 12, SKN-1 inh 0, MT1-MMP act inh -4, eIF4H inh 71 and PABP polyA inh -7.
`COC(=O)/C=C1/S/C(=N/N=C/c2ccco2)NC1=O` gave PABP1 MLLE inh -30, SKN-1 inh -4, MT1-MMP act inh 2, eIF4H inh -5 and PABP polyA inh -6.
Screening Cc1ccc(S(=O)(=O)/N=C2/NC(=O)/C(=C\c3ccccc3)S2)cc1 returned PABP1 MLLE inh 12, SKN-1 inh 16 and MT1-MMP act inh 1.
Cc1cc(C)n(NC(=S)NC2CCCC2)c(=O)c1C#N was read as PABP1 MLLE inh 45*, SKN-1 inh -5, MT1-MMP act inh 2, eIF4H inh -2 and PABP polyA inh -2.
CC(C)Oc1ccc(C(=O)NC2=NCCS2)cc1 was read as PABP1 MLLE inh 40*, SKN-1 inh -3, MT1-MMP act inh 5, eIF4H inh -3 and PABP polyA inh 8.
CN(CC(=O)Nc1ccc(Cl)cc1)C(=O)Cn1[nH]c(=O)c2ccccc2c1=O was read as PABP1 MLLE inh -12, SKN-1 inh 4 and MT1-MMP act inh 1.
